Compound activity deposited in PubChem BioAssay by The Scripps Research Institute Molecular Screening Center.
Sampled rows, rich in hits. Any-hit rate of the full collection: about 2.3%.
PLCg1 inh – PLC-gamma1 (human) inhibition, primary screen; purified PLC-gamma1, fluorogenic substrate, fluorescence; inhibition, % at 12.2 µM; 370,000 compounds, 0.84% hits; AID 720700; in the data active = inhibition above about 9.5%
Tn7 DDE FP – DD(E)-Tn7 binding inhibition, primary FP screen | P02675 | FP displacement of FITC-Tn7 peptide from fibrin DD(E); 0% = median of compound wells per plate | inhibition, % at 8.3 µM | 370,000 compounds, 0.13% hits;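 active = inhibition above the mean of compounds falling within the control limits plus 3 SD of them, cut at about 14% in these data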;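 note: 0% = plate median of compound wells and 100% = 10 µM Aha-Tn7 peptide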
Target sequence (P02675 whole entry, looked up): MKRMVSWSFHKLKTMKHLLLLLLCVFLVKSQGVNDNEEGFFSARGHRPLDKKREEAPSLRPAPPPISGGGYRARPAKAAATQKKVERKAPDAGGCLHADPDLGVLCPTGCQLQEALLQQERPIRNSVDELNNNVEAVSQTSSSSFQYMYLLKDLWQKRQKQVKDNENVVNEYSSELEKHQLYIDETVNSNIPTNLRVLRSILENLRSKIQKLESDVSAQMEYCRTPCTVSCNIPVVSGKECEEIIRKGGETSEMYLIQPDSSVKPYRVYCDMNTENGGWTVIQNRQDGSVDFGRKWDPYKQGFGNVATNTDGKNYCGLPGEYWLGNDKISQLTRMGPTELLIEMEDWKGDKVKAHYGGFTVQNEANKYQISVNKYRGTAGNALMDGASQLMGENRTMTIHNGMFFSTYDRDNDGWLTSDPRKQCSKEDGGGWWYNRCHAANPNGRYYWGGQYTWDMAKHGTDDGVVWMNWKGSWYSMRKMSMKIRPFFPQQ
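Assay system: Human clot-derived fibrin DD(E) complex | Buffer or medium: Tris/NaCl/CaCl2 buffer, pH 7.8 | Repeats: One replicate per compound | Benchmarks: Aha-Tn7 high control | Measure: % inhibition scaled between sample-field median and high-control FP | Schedule: 10 min plus 3 h, room temperature | Signal: Fluorescence polarization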
ADAM17 inh – inhibits human ADAM17 | 370,000 compounds, 0.83% hits | recombinant ADAM17, EDANS/DABCYL FRET peptide cleavage | inhibition, % at 6.95 µM | P78536;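 active = inhibition above the mean of compounds lying between control limits plus 3 SD, set per campaign, cut at about 8.5% in these data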;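 note: 0% = DMSO-only wells as the low control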
ADAM10 inh – inhibitors of human ADAM10; recombinant ADAM10, EDANS/DABCYL FRET peptide cleavage, 3 h; 370,000 compounds, 0.62% hits; O14672; inhibition, % at 7 µM;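 active = inhibition above a per-campaign cutoff equal to the mean of compounds falling between control-based bounds plus 3 SD, cut at about 20% in these data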;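 note: 0% = DMSO wells while the 100% control is not disclosed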
PLC-beta3 inh – inhibitors of human phospholipase C beta3. Purified PLC-beta3, fluorogenic substrate, fluorescence. Q01970. 370,000 compounds, 0.18% hits. inhibition, % at 12.2 µM. AID 720704; in the data active = inhibition above about 11%;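 note: 0% = median of compound wells on plate and 100% = full blocker control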
Tn6 DDE FP – DD(E)-Tn6 binding inhibition, primary FP screen; P02675; Fibrin DD(E) TRITC-Tn6 fluorescence polarization displacement; inhibition, % at 8.3 µM; 370,000 compounds, 0.21% hits;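 active = inhibition above a per-campaign cutoff: mean of compounds within control limits plus 3 SD, cut at about 15% in these data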;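 note: 0% = median of all compound wells on the plate and 100% = blocking peptide control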
ADAM10 confirm – confirmation of inhibitors of human ADAM10; shares compounds with ADAM10 inh; ADAM10 QFRET peptide cleavage, EDANS fluorescence; inhibition, % at 6.95 µM; 2,100 compounds, 1% hits;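 active = inhibition above about 20% chosen separately for each screening run, limit read from the data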;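 note: 0% = DMSO wells and 100% = marimastat wells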
ADAM17 ctr – counter-screen for ADAM10 exosite inhibitors: inhibitors of human ADAM17. 2,100 compounds, 0.5% hits. inhibition, % at 6.95 µM. ADAM17 QFRET peptide cleavage, EDANS fluorescence. shares compounds with ADAM10 inh;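 active = mean triplicate inhibition above the solvent-only control wells' mean plus 3 SD, cut at about 12% in these data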;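 note: 0% = DMSO wells and 100% = marimastat wells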
ADAM10 counter – ADAM10 inhibition, counter-screen for ADAM17 exosite hits; shares compounds with ADAM17 inh; recombinant ADAM10, EDANS/DABCYL FRET peptide cleavage, 3 h; inhibition, % at 6.95 µM; 2,900 compounds, 47% hits; AID 743256;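 active = mean inhibition over the triplicate runs exceeds the activity threshold set in the earlier primary screen, cut at about 20% in these data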;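 note: 0% = DMSO wells and 100% = marimastat wells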
ADAM17 confirm – human ADAM17 inhibition, confirmation | shares compounds with ADAM17 inh | recombinant ADAM17, EDANS/DABCYL QFRET peptide cleavage | inhibition, % at 6.95 µM | 2,900 compounds, 65% hits;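 active = mean inhibition across replicates above the hit cutoff set in the primary screen, cut at about 8.5% in these data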;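 note: 0% = DMSO wells and 100% = marimastat wells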
Starred values were filed as active, the others as inactive; x = not tested or not shown.

SMILES	PLCg1 inh	Tn7 DDE FP	ADAM17 inh	ADAM10 inh	PLC-beta3 inh	Tn6 DDE FP	ADAM10 confirm	ADAM17 ctr	ADAM10 counter	ADAM17 confirm
COc1ccc(-c2n[nH]c(C)c2-c2cnn(-c3ccccc3)c2)c(O)c1C	4.4	-7.5	15.5*	31.6*	0.7	-1.9	11.6	4.6	27.2*	15.9*
Cc1cccc(NC(=O)c2sc3nc(C)nc(N4CCOCC4)c3c2C)c1	-3.8	3.0	-0.4	6.7	-4.2	4.8	x	x	x	x
O=C1NC[C@H](c2ccccc2)OC(=O)[C@H](Cc2ccc(F)cc2)CC/C=C/C[C@H]1CC(=O)N(CCO)Cc1ccccc1	5.7	-5.0	16.9*	24.1*	6.1	5.1	2.6	0.5	21.8*	10.7*
Fc1ccc(-c2n[nH]c(=S)n2N=Cc2ccc(OCc3ccccc3)cc2)cc1	-3.0	6.8	3.1	-1.0	-1.4	1.8	x	x	x	x
C=CC[C@@H]1NN2C(=O)[C@@H](CCCC)[C@@H]3c4cc5ccccc5cc4C=NN3[C@@H]2c2cc3ccccc3cc21	-8.2	-3.8	-2.1	-13.0	-10.7	-7.2	x	x	x	x
Cc1ccc(NC(=O)c2cc(NC(=O)/C=C\C(=O)O)ccc2N2CCCCC2)cc1	-230.6	3.8	18.6*	23.9*	-363.1	-8.1	9.0	2.4	-10.0	1.4
O=C(NC(NC(=S)Nc1cccc(Cl)c1)C(Cl)(Cl)Cl)OCc1ccccc1 (centres undefined)	-0.1	-5.9	10.3*	28.4*	2.1	-11.8	11.5	3.8	35.0*	20.2*
CCOc1cc(S(=O)(=O)Nc2ccccc2CC)ccc1Cl	-0.1	0.0	3.8	13.6	1.9	-0.3	x	x	x	x
CN[C@H](C)C(=O)NC[C@H]1O[C@@H](n2ccc(N)nc2=O)[C@H](O)[C@@H]1O	-0.4	-7.7	-4.5	-6.1	-1.5	-2.1	x	x	x	x
COc1ccc(OC)c(-c2csc(NC(=O)CSc3ccccc3)n2)c1	2.5	-5.6	10.2*	19.9*	-1.8	-5.8	5.6	1.9	24.6*	10.9*
C[C@@H]1CCC(=O)N(CC[C@H](Sc2ccc(Br)cc2)c2ccccc2)CC1	5.4	-7.9	16.1*	21.5*	5.3	-5.6	6.1	2.8	21.3*	11.4*
N#Cc1nc(COc2ccc(Cl)cc2)oc1N1CCN(Cc2ccccc2)CC1	5.1	0.2	8.6*	21.9*	4.1	-3.3	1.5	1.3	25.8*	16.4*
O=C1CCC[C@H]2C[C@H](NCc3cccc(I)c3)CC[C@]23CCCN13	1.7	2.9	-5.2	-7.0	0.4	-2.1	x	x	x	x
C[C@@H]1CN([C@@H](C)CO)C(=O)c2cc(NC(=O)Nc3ccc(F)cc3)ccc2O[C@@H]1CN(C)Cc1ccc(Oc2ccccc2)cc1	1.4	-7.0	11.1*	24.2*	-1.1	-14.9	18.8	7.2	48.2*	23.2*
CC(C)(C)NS(=O)(=O)c1ccc(NC(=O)C(Sc2ccccc2)c2ccccc2)cc1 (centres undefined)	2.0	-6.6	19.1*	41.3*	-5.8	-17.1	6.7	3.2	44.3*	21.5*
CCCCC(=O)Nc1nnc(C)s1	0.7	-1.0	-2.6	1.3	3.0	8.4	x	x	x	x
CCOC(=O)c1c(CC(C)C)csc1NC(=O)C(C)C	2.6	-1.6	-3.3	-1.3	2.0	6.9	x	x	x	x
COc1ccc(NC(=O)c2ccc(F)cc2)cc1S(=O)(=O)Nc1cc(C)ccc1Br	2.7	0.3	7.5	22.6*	-1.5	-0.5	8.2	2.6	x	x
Cc1cccc(NS(=O)(=O)c2cc(C(=O)NCCC3=CCCCC3)ccc2Cl)c1	2.3	-0.5	8.7*	21.1*	1.8	-2.1	5.7	2.4	21.4*	11.7*
COC(=O)n1c(=O)oc2ccc(S(=O)(=O)N3CCCCC3)cc21	3.3	-2.3	-0.4	-0.9	-28.0	-2.2	x	x	x	x
C[C@H](NC(=O)c1nc[nH]c1C(=O)N[C@@H](Cc1ccccc1)C(=O)OC(C)(C)C)c1ccccc1	4.3	6.8	17.8*	37.1*	3.1	-4.0	10.2	2.6	54.9*	27.9*
COC(=O)[C@H](C(C)C)N(Cc1ccccc1)S(=O)(=O)CCN1CCCC1	5.7	-6.5	3.9	-2.6	2.2	5.1	x	x	x	x
COc1cc(F)ccc1Oc1cccc2c1S(=O)(=O)N(C1CC1)C[C@@H](COCc1ccccc1)O2	1.3	1.6	10.6*	28.7*	3.0	-12.8	3.8	1.1	27.1*	17.4*
COC(=O)[C@]12C[C@H](CC(=O)N3CCCCC3)C(=O)N(Cc3cccc4ccccc34)C1=C[C@H](C(C)(C)C)O[C@@H]2C	-1.2	2.9	4.0	6.9	3.0	-5.8	x	x	x	x
COc1ccc(N2CCCN(CC(=O)Nc3ccc(Cl)c(Cl)c3)CC2)cc1	-1.1	-1.3	4.3	4.0	1.3	-5.6	x	x	x	x
SMILES	PLCg1 inh	Tn7 DDE FP	ADAM17 inh	ADAM10 inh	PLC-beta3 inh	Tn6 DDE FP	ADAM10 confirm	ADAM17 ctr	ADAM10 counter	ADAM17 confirm
CCOc1ccc(-c2[nH]ncc2Oc2cccc(OC)c2)c(O)c1	1.7	-8.4	10.6*	23.6*	1.2	1.4	7.4	2.8	34.7*	20.4*
CC(C)[C@H](NS(=O)(=O)c1ccccc1)C(=O)OCC(=O)Nc1ccccc1Sc1ccccc1	2.6	-1.5	9.6*	19.8*	3.0	-5.4	5.1	2.2	18.0	9.1*
O=C(CSc1nnc(-c2ccc(Cl)cc2)n1-c1ccccc1)NN=Cc1c[nH]c2ccccc12	6.5	-7.7	15.8*	29.5*	3.0	-5.9	8.2	2.3	42.4*	18.1*
CCCCc1ccc(NC(=O)CN(C)CC(=O)Nc2ccccc2Cl)cc1	8.0	-15.1	16.4*	33.9*	-40.0	-2.5	2.0	0.9	20.5*	9.6*
COc1cc(OC)cc(C(=O)OCC(=O)NCCCc2ccccc2)c1	4.6	0.3	-0.3	-0.2	-7.9	-2.9	x	x	x	x
COc1ccc(NC(=S)NC(NC(=O)c2ccc(Cl)cc2Cl)C(Cl)(Cl)Cl)c([N+](=O)[O-])c1 (centres undefined)	2.6	-0.3	8.8*	21.9*	3.2	4.9	10.1	2.0	31.1*	17.3*
